Laboratory results taken from ChEMBL document CHEMBL5712905, “H3K27M induces defective chromatin spread of PRC2-mediated repressive H3K27me2/me3 and is essential for glioma tumorigenesis” (2019).
Each block holds one compound with its values, some of them ahead of it. Activity calls are given as the source filed them. No cut-off for these calls is given here.

What was measured:
[1] = target: Histone-lysine N-methyltransferase EZH2 (Homo sapiens) (UniProt Q15910); test: Inhibition of EZH2 in human G477 cells assessed as decrease in H3K27me2 deposition by western blot method; type: cell-based
[2] = tested on: BT-245; test: Growth inhibition of human BT-245 cells expressing mutant K27M at 2.5 uM assessed as normalized cell index after 7 days by Alamar blue assay relative to control; type: functional; conditions: time 7 day
Method in brief: (§1)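 Tumor-derived cells were grown in NS-A proliferation medium with bFGF (10 ng/mL), rhEGF (20 ng/mL) and heparin on poly-L-ornithine/laminin coating. They were plated at 7000 cells/well and exposed to EZH2 inhibitor (0.5–10 uM) or DMSO vehicle for 7 days, with media changed every 3 days. Alamar blue was added on day 7 for 6 h and absorbance read at 570 and 600 nm. Percent difference versus untreated growth control was derived from an extinction-coefficient formula; values are the mean of three replicates ± SEM.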

[3] = tested on: BT-245; test: Growth inhibition of K27M knock-out human BT-245 cells at 4 uM assessed as normalized cell index after 7 days by Alamar blue assay relative to control; type: functional; conditions: time 7 day; method in brief: as §1
[4] = tested on: BT-245; test: Growth inhibition of human BT-245 cells expressing mutant K27M at 10 uM assessed as normalized cell index after 7 days by Alamar blue assay relative to control; type: functional; conditions: time 7 day; method in brief: as §1
[5] = tested on: BT-245; test: Growth inhibition of human BT-245 cells expressing mutant K27M at 3 uM assessed as normalized cell index after 7 days by Alamar blue assay relative to control; type: functional; conditions: time 7 day; method in brief: as §1
[6] = tested on: BT-245; test: Growth inhibition of K27M knock-out human BT-245 cells at 7 uM assessed as normalized cell index after 7 days by Alamar blue assay relative to control; type: functional; conditions: time 7 day; method in brief: as §1
[7] = tested on: BT-245; test: Growth inhibition of human BT-245 cells expressing mutant K27M at 7 uM assessed as normalized cell index after 7 days by Alamar blue assay relative to control; type: functional; conditions: time 7 day; method in brief: as §1
[8] = tested on: BT-245; test: Growth inhibition of K27M knock-out human BT-245 cells at 10 uM assessed as normalized cell index after 7 days by Alamar blue assay relative to control; type: functional; conditions: time 7 day; method in brief: as §1
[9] = tested on: BT-245; test: Growth inhibition of K27M knock-out human BT-245 cells at 3.5 uM assessed as normalized cell index after 7 days by Alamar blue assay relative to control; type: functional; conditions: time 7 day; method in brief: as §1
[10] = tested on: BT-245; test: Growth inhibition of K27M knock-out human BT-245 cells at 2.5 uM assessed as normalized cell index after 7 days by Alamar blue assay relative to control; type: functional; conditions: time 7 day; method in brief: as §1
[11] = tested on: BT-245; test: Growth inhibition of K27M knock-out human BT-245 cells at 3 uM assessed as normalized cell index after 7 days by Alamar blue assay relative to control; type: functional; conditions: time 7 day; method in brief: as §1
[12] = target: Histone-lysine N-methyltransferase EZH2 (Homo sapiens) (UniProt Q15910); test: Inhibition of EZH2 in human BT-245 cells expressing mutant K27M assessed as decrease in H3K27me2 deposition by western blot method; type: cell-based
[13] = tested on: BT-245; test: Growth inhibition of human BT-245 cells expressing mutant K27M at 5 uM assessed as normalized cell index after 7 days by Alamar blue assay relative to control; type: functional; conditions: time 7 day; method in brief: as §1
[14] = tested on: BT-245; test: Growth inhibition of human BT-245 cells expressing mutant K27M at 1.5 uM assessed as normalized cell index after 7 days by Alamar blue assay relative to control; type: functional; conditions: time 7 day; method in brief: as §1
[15] = target: Histone-lysine N-methyltransferase EZH2 (Homo sapiens) (UniProt Q15910); test: Inhibition of EZH2 in human G477 cells assessed as decrease in H3K27me3 deposition by western blot method; type: cell-based
[16] = target: Histone-lysine N-methyltransferase EZH2 (Homo sapiens) (UniProt Q15910); test: Inhibition of EZH2 in human BT-245 cells expressing mutant K27M assessed as decrease in H3K27me3 deposition by western blot method; type: cell-based
[17] = tested on: BT-245; test: Growth inhibition of K27M knock-out human BT-245 cells at 5 uM assessed as normalized cell index after 7 days by Alamar blue assay relative to control; type: functional; conditions: time 7 day; method in brief: as §1
[18] = tested on: BT-245; test: Growth inhibition of K27M knock-out human BT-245 cells at 8 uM assessed as normalized cell index after 7 days by Alamar blue assay relative to control; type: functional; conditions: time 7 day; method in brief: as §1
[19] = tested on: BT-245; test: Growth inhibition of human BT-245 cells expressing mutant K27M at 4 uM assessed as normalized cell index after 7 days by Alamar blue assay relative to control; type: functional; conditions: time 7 day; method in brief: as §1
[20] = tested on: BT-245; test: Growth inhibition of K27M knock-out human BT-245 cells at 1.5 uM assessed as normalized cell index after 7 days by Alamar blue assay relative to control; type: functional; conditions: time 7 day; method in brief: as §1
[21] = tested on: BT-245; test: Growth inhibition of human BT-245 cells expressing mutant K27M at 3.5 uM assessed as normalized cell index after 7 days by Alamar blue assay relative to control; type: functional; conditions: time 7 day; method in brief: as §1
[22] = tested on: BT-245; test: Growth inhibition of K27M knock-out human BT-245 cells at 0.5 to 10 uM after 7 days by Alamar blue assay; type: functional, cell-based; conditions: dose 0.5-10 µM, time 7.0 day; method in brief: as §1
[23] = tested on: BT-245; test: Growth inhibition of human BT-245 cells expressing mutant K27M at 0.5 to 10 uM after 7 days by Alamar blue assay; type: functional, cell-based; conditions: dose 0.5-10 µM, time 7.0 day; method in brief: as §1

Chain of Histone-lysine N-methyltransferase EZH2 (Homo sapiens) (Q15910 whole entry, looked up): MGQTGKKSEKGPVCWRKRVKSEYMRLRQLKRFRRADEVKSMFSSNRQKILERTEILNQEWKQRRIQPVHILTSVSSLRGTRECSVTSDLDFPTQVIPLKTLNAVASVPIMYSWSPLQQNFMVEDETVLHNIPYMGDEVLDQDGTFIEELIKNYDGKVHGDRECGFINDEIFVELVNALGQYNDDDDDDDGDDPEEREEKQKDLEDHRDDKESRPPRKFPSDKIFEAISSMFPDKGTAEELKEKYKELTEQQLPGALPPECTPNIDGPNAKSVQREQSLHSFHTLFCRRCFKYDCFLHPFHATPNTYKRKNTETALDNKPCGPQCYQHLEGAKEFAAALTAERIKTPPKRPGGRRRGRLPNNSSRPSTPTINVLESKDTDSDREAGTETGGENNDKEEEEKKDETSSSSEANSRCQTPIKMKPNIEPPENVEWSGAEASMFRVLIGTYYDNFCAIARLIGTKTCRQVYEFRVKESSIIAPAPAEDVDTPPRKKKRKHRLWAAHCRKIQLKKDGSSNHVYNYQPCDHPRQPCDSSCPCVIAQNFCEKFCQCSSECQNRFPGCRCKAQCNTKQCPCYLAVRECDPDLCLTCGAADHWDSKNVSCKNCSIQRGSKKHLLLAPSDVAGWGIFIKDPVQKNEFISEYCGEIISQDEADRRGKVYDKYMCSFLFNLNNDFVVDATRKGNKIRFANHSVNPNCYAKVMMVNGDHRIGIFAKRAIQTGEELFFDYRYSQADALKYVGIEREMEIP

- inhibition [1]: Active
- inhibition [12]: Active
- inhibition [15]: Active
- inhibition [16]: Active
SMILES: CCCc1cc(C)[nH]c(=O)c1CNC(=O)c1cc(-c2ccc(N3CCN(C(C)C)CC3)nc2)cc2c1cnn2C(C)C
- Activity_index [2]: 96%
- Activity_index [3]: 109.66%
- Activity_index [4]: 27.95%
- Activity_index [5]: 93.39%
- Activity_index [6]: 106.11%
- Activity_index [7]: 25.18%
- Activity_index [8]: 50.02%
- Activity_index [9]: 97.97%
- Activity_index [10]: 106.57%
- Activity_index [11]: 112.32%
- Activity_index [13]: 73.66%
- Activity_index [14]: 93.5%
- Activity_index [17]: 108.08%
- Activity_index [18]: 63.65%
- Activity_index [19]: 85.7%
- Activity_index [20]: 107.71%
- Activity_index [21]: 92.89%

SMILES: CCCc1cc(C)[nH]c(=O)c1CNC(=O)c1cc(-c2ccnc(N3CCN(C)CC3)c2)cc2c1cnn2C(C)C
- Activity [22]: Active
- Activity [23]: Active
